Reference: ChEMBL document CHEMBL5042469, “Unique Molecular Interaction with the Histone Deacetylase 6 Catalytic Tunnel: Crystallographic and Biological Characterization of a Model Chemotype” (J Med Chem, 2021)

Key:
[1] = target: Histone deacetylase 5 (Homo sapiens, UniProt Q9UQL6); test: Inhibition of full length human HDAC5 using FAM-labeled acetylated peptide as substrate by electrophoretic mobility shift assay
Method in brief: (§1)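 Full-length human HDAC isoform enzymatic assay by electrophoretic mobility shift, using a FAM-labelled acetylated peptide substrate. […] Values are the mean of duplicate experiments with 95% confidence intervals.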

[2] = Stability in mouse plasma assessed as compound remaining measured after 30 mins; type: ADME, cell-free; conditions: read-out: Stability
[3] = target: Histone deacetylase 4 (Homo sapiens, UniProt P56524); test: Inhibition of full length human HDAC4 using FAM-labeled acetylated peptide as substrate by electrophoretic mobility shift assay; method in brief: as §1
Chain of Histone deacetylase 4 (P56524 whole entry): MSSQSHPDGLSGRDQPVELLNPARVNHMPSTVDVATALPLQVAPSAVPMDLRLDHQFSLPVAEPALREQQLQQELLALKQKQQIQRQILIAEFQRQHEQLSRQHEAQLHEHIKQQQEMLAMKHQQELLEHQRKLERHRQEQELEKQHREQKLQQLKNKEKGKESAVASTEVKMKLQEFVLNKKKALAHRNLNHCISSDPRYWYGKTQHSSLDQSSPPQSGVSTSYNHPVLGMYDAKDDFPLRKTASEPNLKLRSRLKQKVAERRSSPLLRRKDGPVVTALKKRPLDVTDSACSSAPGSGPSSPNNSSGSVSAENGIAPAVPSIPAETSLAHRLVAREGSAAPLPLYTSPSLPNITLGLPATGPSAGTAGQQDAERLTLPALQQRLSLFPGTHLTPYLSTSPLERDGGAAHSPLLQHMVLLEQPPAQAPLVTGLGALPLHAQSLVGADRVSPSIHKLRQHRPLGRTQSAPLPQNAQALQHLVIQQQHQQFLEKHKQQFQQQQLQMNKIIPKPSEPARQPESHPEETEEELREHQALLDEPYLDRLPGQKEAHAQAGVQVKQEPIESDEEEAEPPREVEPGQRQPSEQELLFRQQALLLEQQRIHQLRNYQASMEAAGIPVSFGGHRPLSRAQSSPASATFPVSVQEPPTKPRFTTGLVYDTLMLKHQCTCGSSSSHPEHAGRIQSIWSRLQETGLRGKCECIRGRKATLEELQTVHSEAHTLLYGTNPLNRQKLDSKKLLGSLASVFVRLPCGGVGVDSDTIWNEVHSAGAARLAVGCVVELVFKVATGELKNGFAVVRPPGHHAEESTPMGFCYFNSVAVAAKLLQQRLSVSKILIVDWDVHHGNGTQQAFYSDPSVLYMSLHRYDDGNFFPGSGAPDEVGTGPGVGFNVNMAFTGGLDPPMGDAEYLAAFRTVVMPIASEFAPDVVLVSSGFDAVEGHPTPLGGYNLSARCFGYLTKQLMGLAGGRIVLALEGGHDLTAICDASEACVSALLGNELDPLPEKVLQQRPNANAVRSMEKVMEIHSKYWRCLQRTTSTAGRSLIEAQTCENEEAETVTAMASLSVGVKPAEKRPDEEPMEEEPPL

[4] = target: Histone deacetylase 7 (Homo sapiens, UniProt Q8WUI4); test: Inhibition of full length human HDAC7 using FAM-labeled acetylated peptide as substrate by electrophoretic mobility shift assay; method in brief: as §1
Chain of Histone deacetylase 7 (Q8WUI4 whole entry): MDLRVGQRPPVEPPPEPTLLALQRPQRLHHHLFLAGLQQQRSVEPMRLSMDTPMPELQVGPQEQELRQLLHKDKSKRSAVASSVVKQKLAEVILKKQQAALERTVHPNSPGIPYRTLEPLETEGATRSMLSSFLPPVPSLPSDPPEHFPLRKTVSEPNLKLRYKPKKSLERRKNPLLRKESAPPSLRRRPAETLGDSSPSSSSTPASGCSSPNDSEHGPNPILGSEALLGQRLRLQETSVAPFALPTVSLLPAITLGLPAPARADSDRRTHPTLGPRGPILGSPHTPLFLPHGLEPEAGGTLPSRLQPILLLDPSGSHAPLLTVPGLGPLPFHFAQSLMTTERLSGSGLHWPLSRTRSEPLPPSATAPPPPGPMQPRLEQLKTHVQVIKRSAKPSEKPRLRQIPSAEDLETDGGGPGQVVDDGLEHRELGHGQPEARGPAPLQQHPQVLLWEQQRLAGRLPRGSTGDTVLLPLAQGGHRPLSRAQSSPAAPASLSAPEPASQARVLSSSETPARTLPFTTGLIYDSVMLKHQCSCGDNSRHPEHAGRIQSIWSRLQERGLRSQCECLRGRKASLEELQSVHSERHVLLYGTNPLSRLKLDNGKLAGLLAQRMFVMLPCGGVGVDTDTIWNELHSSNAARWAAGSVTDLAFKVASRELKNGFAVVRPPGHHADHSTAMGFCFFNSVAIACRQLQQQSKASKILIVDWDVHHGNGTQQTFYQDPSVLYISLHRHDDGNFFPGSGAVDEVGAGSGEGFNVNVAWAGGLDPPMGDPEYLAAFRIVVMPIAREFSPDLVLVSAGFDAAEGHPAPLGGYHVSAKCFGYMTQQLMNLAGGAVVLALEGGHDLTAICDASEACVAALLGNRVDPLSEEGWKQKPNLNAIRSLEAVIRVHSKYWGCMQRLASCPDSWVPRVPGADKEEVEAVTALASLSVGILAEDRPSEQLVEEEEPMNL

[5] = target: Histone deacetylase 2 (Homo sapiens, UniProt Q92769); test: Inhibition of full length human HDAC2 using FAM-labeled acetylated peptide as substrate by electrophoretic mobility shift assay; method in brief: as §1
Chain of Histone deacetylase 2 (Q92769 whole entry): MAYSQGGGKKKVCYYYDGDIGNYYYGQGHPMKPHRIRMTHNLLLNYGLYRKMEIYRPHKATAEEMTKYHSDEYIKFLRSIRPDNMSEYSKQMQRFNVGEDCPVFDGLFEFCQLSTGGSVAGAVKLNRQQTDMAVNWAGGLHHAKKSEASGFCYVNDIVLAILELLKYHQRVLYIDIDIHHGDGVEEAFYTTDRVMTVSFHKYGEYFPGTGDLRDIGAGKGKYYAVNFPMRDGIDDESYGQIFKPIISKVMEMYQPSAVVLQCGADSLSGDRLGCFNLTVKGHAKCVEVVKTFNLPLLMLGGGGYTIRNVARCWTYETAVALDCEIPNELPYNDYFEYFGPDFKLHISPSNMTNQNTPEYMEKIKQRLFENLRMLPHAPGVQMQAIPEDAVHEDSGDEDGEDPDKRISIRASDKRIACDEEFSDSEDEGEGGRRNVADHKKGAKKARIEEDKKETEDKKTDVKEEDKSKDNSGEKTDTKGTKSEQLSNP

[6] = system: MV4-11; test: Induction of apoptosis in human MV4-11 cells assessed as viable cells at 1 uM incubated for 15 mins by Annexin-V/FITC staining based FACS analysis (reference value: 35.53%); type: functional; conditions: MV4-11, 0.25 h, read-out: Activity
Method in brief: (§2)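 MV4-11 cells were dosed, then washed twice in cold PBS and resuspended in binding buffer at 1×10^6 cells/mL. Cells were stained with FITC-annexin V and propidium iodide for 15 min in the dark, diluted with binding buffer and analysed by flow cytometry within 1 h. Quadrants: LL viable, LR early apoptotic, UR late apoptotic. Duplicate experiments averaged; DMSO control.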

[7] = system: MV4-11; test: Induction of apoptosis in human MV4-11 cells assessed as viable cells at 4 uM incubated for 15 mins by Annexin-V/FITC staining based FACS analysis (reference value: 35.53%); type: functional; conditions: MV4-11, 0.25 h, read-out: Activity; method in brief: as §2
[8] = system: MV4-11; test: Induction of apoptosis in human MV4-11 cells assessed as early apoptotic cells at 0.25 uM incubated for 15 mins by Annexin-V/FITC staining based FACS analysis (reference value: 0.70%); type: functional; method in brief: as §2
[9] = system: MV4-11; test: Induction of apoptosis in human MV4-11 cells assessed as early apoptotic cells at 0.50 uM incubated for 15 mins by Annexin-V/FITC staining based FACS analysis (reference value: 0.70%); type: functional; conditions: dose 0.5 µM, 0.25 h; method in brief: as §2
[10] = system: MV4-11; test: Induction of apoptosis in human MV4-11 cells assessed as early apoptotic cells at 1 uM incubated for 15 mins by Annexin-V/FITC staining based FACS analysis (reference value: 0.70%); type: functional; conditions: 0.25 h; method in brief: as §2
[11] = system: MV4-11; test: Induction of apoptosis in human MV4-11 cells assessed as early apoptotic cells at 2 uM incubated for 15 mins by Annexin-V/FITC staining based FACS analysis (reference value: 0.70%); type: functional; conditions: 0.25 h; method in brief: as §2
[12] = system: MV4-11; test: Induction of apoptosis in human MV4-11 cells assessed as early apoptotic cells at 4 uM incubated for 15 mins by Annexin-V/FITC staining based FACS analysis (reference value: 0.70%); type: functional; conditions: 0.25 h; method in brief: as §2
[13] = system: MV4-11; test: Induction of apoptosis in human MV4-11 cells assessed as late apoptotic cells at 0.50 uM incubated for 15 mins by Annexin-V/FITC staining based FACS analysis (reference value: 4.17%); type: functional; conditions: dose 0.5 µM, 0.25 h; method in brief: as §2
[14] = system: MV4-11; test: Induction of apoptosis in human MV4-11 cells assessed as late apoptotic cells at 1 uM incubated for 15 mins by Annexin-V/FITC staining based FACS analysis (reference value: 4.17%); type: functional; conditions: 0.25 h; method in brief: as §2
[15] = system: MV4-11; test: Induction of apoptosis in human MV4-11 cells assessed as late apoptotic cells at 4 uM incubated for 15 mins by Annexin-V/FITC staining based FACS analysis (reference value: 4.17%); type: functional; conditions: 0.25 h; method in brief: as §2
[16] = Stability in mouse plasma assessed as compound remaining measured after 15 mins; type: ADME, cell-free; conditions: read-out: Stability
[17] = Stability in mouse plasma measured assessed as compound remaining after 60 mins; type: ADME, cell-free; conditions: read-out: Stability
[18] = Stability in human whole blood assessed as compound remaining measured after 15 mins; type: ADME, tissue-based; conditions: read-out: Stability
[19] = Half life in mouse plasma incubated for 1 hr; type: ADME, cell-free
Method in brief: (§3)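 Compound was incubated in mouse plasma or in pooled human whole blood. […] Triplicate studies, averaged.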

[20] = Half life in human whole blood incubated for 1 hr; type: ADME, tissue-based; method in brief: as §3
[21] = Half life in Balb/c mouse at 50 mg/kg, ip by LC-MS/MS analysis; type: ADME, organism-based; conditions: in vivo
Method in brief: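 Male BALB/c mice received a single intraperitoneal dose from a 50 mg/mL solution in 5% DMSO, 30% PEG400, 1% Tween80 and 64% saline. Blood was collected at several time points and the compound quantified by triple-quadrupole LC-MS/MS.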

[22] = Kinetic solubility in pH 7.4 PBS buffer assessed as saturation concentration by HPLC analysis; type: physicochemical
[23] = system: Ramos; test: Anti-proliferative activity against human Ramos cells assessed as cell viability measured after 72 hrs by Cell-Titer assay; type: functional, cell-based
Method in brief: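 Cells were plated in 96-well plates and received compound or vehicle (0.5% DMSO) 24 h later. CellTiter-Blue was added at 72 h and fluorescence read at 560/590 nm. IC50 derived by non-linear regression.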

[24] = system: MV4-11; test: Induction of apoptosis in human MV4-11 cells assessed as viable cells at 0.25 uM incubated for 15 mins by Annexin-V/FITC staining based FACS analysis (reference value: 84.58%); type: functional; conditions: MV4-11, 0.25 h, read-out: Activity; method in brief: as §2
[25] = system: MV4-11; test: Induction of apoptosis in human MV4-11 cells assessed as viable cells at 0.50 uM incubated for 15 mins by Annexin-V/FITC staining based FACS analysis (reference value: 84.58%); type: functional; conditions: MV4-11, 0.25 h, read-out: Activity; method in brief: as §2
[26] = system: MV4-11; test: Induction of apoptosis in human MV4-11 cells assessed as viable cells at 4 uM incubated for 15 mins by Annexin-V/FITC staining based FACS analysis (reference value: 84.58%); type: functional; conditions: MV4-11, 0.25 h, read-out: Activity; method in brief: as §2
[27] = system: MV4-11; test: Induction of apoptosis in human MV4-11 cells assessed as early apoptotic cells at 0.25 uM incubated for 15 mins by Annexin-V/FITC staining based FACS analysis (reference value: 7.28%); type: functional; method in brief: as §2
[28] = system: MV4-11; test: Induction of apoptosis in human MV4-11 cells assessed as early apoptotic cells at 1 uM incubated for 15 mins by Annexin-V/FITC staining based FACS analysis (reference value: 7.28%); type: functional; conditions: 0.25 h; method in brief: as §2
[29] = system: MV4-11; test: Induction of apoptosis in human MV4-11 cells assessed as early apoptotic cells at 4 uM incubated for 15 mins by Annexin-V/FITC staining based FACS analysis (reference value: 7.28%); type: functional; conditions: 0.25 h; method in brief: as §2
[30] = system: MV4-11; test: Induction of apoptosis in human MV4-11 cells assessed as late apoptotic cells at 0.25 uM incubated for 15 mins by Annexin-V/FITC staining based FACS analysis (reference value: 4.36%); type: functional; method in brief: as §2
[31] = system: MV4-11; test: Induction of apoptosis in human MV4-11 cells assessed as late apoptotic cells at 0.50 uM incubated for 15 mins by Annexin-V/FITC staining based FACS analysis (reference value: 4.36%); type: functional; conditions: dose 0.5 µM, 0.25 h; method in brief: as §2
[32] = system: MV4-11; test: Induction of apoptosis in human MV4-11 cells assessed as late apoptotic cells at 4 uM incubated for 15 mins by Annexin-V/FITC staining based FACS analysis (reference value: 4.36%); type: functional; conditions: 0.25 h; method in brief: as §2

Chain of Histone deacetylase 5 (Q9UQL6 whole entry, canonical isoform): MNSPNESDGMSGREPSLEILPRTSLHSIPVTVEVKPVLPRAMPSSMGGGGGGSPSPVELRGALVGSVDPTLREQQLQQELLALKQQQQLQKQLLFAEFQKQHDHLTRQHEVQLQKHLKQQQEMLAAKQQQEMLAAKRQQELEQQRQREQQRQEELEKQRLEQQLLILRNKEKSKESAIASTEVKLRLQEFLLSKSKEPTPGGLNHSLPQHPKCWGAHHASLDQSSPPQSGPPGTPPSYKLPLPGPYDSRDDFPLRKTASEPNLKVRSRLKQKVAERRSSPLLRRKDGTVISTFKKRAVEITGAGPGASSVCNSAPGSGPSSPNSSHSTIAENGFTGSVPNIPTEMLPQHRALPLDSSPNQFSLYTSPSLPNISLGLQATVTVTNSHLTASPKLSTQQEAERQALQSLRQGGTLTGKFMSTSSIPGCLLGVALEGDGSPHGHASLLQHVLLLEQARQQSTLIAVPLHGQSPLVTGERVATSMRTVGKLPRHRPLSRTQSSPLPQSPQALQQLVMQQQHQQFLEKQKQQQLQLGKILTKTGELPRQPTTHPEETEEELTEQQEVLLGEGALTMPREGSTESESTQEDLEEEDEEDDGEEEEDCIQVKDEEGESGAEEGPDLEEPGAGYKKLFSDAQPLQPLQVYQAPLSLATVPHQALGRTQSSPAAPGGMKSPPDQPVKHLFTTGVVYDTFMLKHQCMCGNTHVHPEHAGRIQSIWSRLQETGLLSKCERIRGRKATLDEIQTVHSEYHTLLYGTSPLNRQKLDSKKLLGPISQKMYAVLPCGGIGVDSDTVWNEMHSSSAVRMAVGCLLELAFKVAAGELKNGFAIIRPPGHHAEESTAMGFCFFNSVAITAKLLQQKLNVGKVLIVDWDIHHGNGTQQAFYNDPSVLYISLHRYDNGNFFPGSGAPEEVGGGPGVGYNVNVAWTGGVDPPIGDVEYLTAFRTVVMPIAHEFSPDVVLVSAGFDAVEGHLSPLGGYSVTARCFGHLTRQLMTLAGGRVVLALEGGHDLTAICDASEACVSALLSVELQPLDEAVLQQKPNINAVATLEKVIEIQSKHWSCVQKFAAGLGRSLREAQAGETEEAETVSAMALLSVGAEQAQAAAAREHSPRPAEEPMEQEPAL

For `O=C(NO)c1ccc(CN(Cc2cccnc2)S(=O)(=O)c2cc(F)c(F)c(F)c2F)cc1`, which IC50 [1] is on record?
The IC50 was 8.65 µM.

And the remaining at 0.5 h [2]?
The remaining at 0.5 h was 79.8%.

And the IC50 [3]?
Its IC50 is greater than 10 µM.

And the IC50 [4]?
Its IC50 is 7.29 µM.

What about the IC50 [5] of the same molecule?
The IC50 was 4.97 µM.

And the viability at 1 µM [6]?
Its viability at 1 µM is 17.1%.

What about the viability at 4 µM [7] of the same molecule?
Its viability at 4 µM is 7.96%.

What about the Activity [8] of the same molecule?
Its Activity is 0.94%.

And the Activity [9]?
Its Activity is 1.24%.

What about the Activity [10] of the same molecule?
Its Activity is 1.84%.

What about the Activity [11] of the same molecule?
The Activity was 2.45%.

And the Activity [12]?
The Activity was 2.55%.

And the Activity [13]?
The Activity was 5.46%.

And the Activity [14]?
Its Activity is 6.87%.

What about the Activity [15] of the same molecule?
Its Activity is 19.29%.

And the remaining at 0.25 h [16]?
The remaining at 0.25 h was 88.1%.

What about the remaining at 1 h [17] of the same molecule?
Its remaining at 1 h is 68%.

What about the remaining at 0.25 h [18] of the same molecule?
The remaining at 0.25 h was 88%.

What about the t1/2 [19] of the same molecule?
The t1/2 was 1.83 h.

What about the t1/2 [20] of the same molecule?
Its t1/2 is 1.8 h.

What about the t1/2 [21] of the same molecule?
The t1/2 was 1.7 h.

And the Kinetic_solubility [22]?
Its Kinetic_solubility is 161.5 µM.

And the IC50 [23]?
The IC50 was 0.3 µM.

What does the source list for `O=C(CCCCCCNC(=O)c1cnc(N(c2ccccc2)c2ccccc2Cl)nc1)NO` [CITARINOSTAT]?
viability at 0.25 µM [24]: 84.3%; viability at 0.5 µM [25]: 81.4%; viability at 4 µM [26]: 40.9%; Activity [27]: 7.93%; Activity [28]: 16.25%; Activity [29]: 38.98%; Activity [30]: 4.65%; Activity [31]: 5.77%; Activity [32]: 15.54%
